Data set [1] can be described thus: folding enthalpy; higher = less favourable; fluorescence melt of hairpins on a sequencing array, two-state fit. As to conditions: sodium 0.088 M. The gist of the method:
(§1)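 Melting temperature and folding enthalpy were derived from bootstrapped two-state fits. The fitted temperatures were raised by 9.35 °C to agree with UV melts, and four replicates were combined by inverse variance. The underlying data were Cy3 fluorescence images of library hairpins, with annealed Cy3 and quencher oligos, on a sequenced MiSeq flow cell in 50 mM Na-HEPES pH 8.0, 25 mM NaCl, taken in 2.5 °C steps up to 60 °C, normalised to pre-quench Cy3 and to control constructs.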

A short description of data set [2]: melting temperature; fluorescence melt of hairpins on a sequencing array, two-state fit, raised by 9.35 °C to match UV melts. The note with it: sodium 0.088 M. The method, boiled down: as §1

Turning to GGCAGGCCGAAAGGCGCC (((..(((....)))))), in data set [1], the folding enthalpy was -21.3 kcal/mol. For the same sequence, the Tm in data set [2] is 59.6 °C.

In the case of GGCAGTCGAAAGACGCC (((.(((....)))))), the folding enthalpy in data set [1] is -26.6 kcal/mol. Moreover, the Tm in data set [2] amounted to 65 °C.

As to GGCAGTTCGAAAGAAGCC (((..(((....)))))), the folding enthalpy in data set [1] is -16.3 kcal/mol. Further, the Tm in data set [2] came to 34.5 °C.

On to GGCATACGAAAGTACGCC (((.(((....))).))), for which the folding enthalpy in data set [1] is -32.1 kcal/mol. In addition, the Tm in data set [2] is 51.8 °C.

On to GGCATAGGAAACTACGCC (((.(((....))).))), for which the folding enthalpy in data set [1] is -28.2 kcal/mol. The Tm in data set [2] came out at 41.1 °C.

As to GGCATATCGAAAGATGCC (((..(((....)))))), the folding enthalpy in data set [1] was -29 kcal/mol. The Tm in data set [2] worked out at 50.1 °C.

For GGCATCCGAAAGGAAGCC (((.(((....))).))), the folding enthalpy in data set [1] is -42.9 kcal/mol. Further, the Tm in data set [2] was 59.2 °C.

For GGCATCGAAAGATCGCC ((((((....))).))), the folding enthalpy in data set [1] is -24.4 kcal/mol. In data set [2], the Tm came out at 50.4 °C.

Consider GGCATCGAAAGATCGGCC ((((((....)))..))), for which the folding enthalpy in data set [1] was -23.7 kcal/mol. In addition, the Tm in data set [2] worked out at 41.1 °C.

As for GGCATCGAAAGATGCGCC ((((((....)))..))), in data set [1], the folding enthalpy is -8.72 kcal/mol. Further, in data set [2], the Tm was 57.3 °C.

For the sequence GGCATCGGAAACAACGCC (((.(.(....).).))), the folding enthalpy in data set [1] is -9.26 kcal/mol. In data set [2], the Tm was found to be 27.4 °C.

In the case of GGCATCGGAAACAATGCC (((((.(....).))))), the folding enthalpy in data set [1] is -30.4 kcal/mol. Further, the Tm in data set [2] turned out to be 46.7 °C.

Turning to GGCATCTCGAAAGAGGCC (((..(((....)))))), the folding enthalpy in data set [1] is -26.6 kcal/mol. Besides, the Tm in data set [2] was found to be 51.2 °C.

GGCATTGCGAAAGCAGCC (((..(((....)))))): in data set [1], the folding enthalpy is -16.4 kcal/mol. The Tm in data set [2] is 50.7 °C.

Regarding GGCATTGGAAACGATGTC (.(((.(....).))).), the folding enthalpy in data set [1] is -25.7 kcal/mol. In data set [2], the Tm worked out at 35.1 °C.

On to GGCCAAGCGAAAGCTGCC (((..(((....)))))), for which the folding enthalpy in data set [1] is -21.7 kcal/mol. Moreover, the Tm in data set [2] came out at 54.3 °C.

With GGCCACGAAAGTGAGCC ((((((....))).))), in data set [1], the folding enthalpy is -27.1 kcal/mol. Moreover, the Tm in data set [2] was determined as 65.8 °C.

As to GGCCACGAAAGTGAGGCC ((((((....)))..))), in data set [1], the folding enthalpy was -26.9 kcal/mol. Further, the Tm in data set [2] was 58.3 °C.

In the case of GGCCACGAAAGTGCGCC ((((((....))).))), the folding enthalpy in data set [1] is -32.8 kcal/mol. Moreover, the Tm in data set [2] is 63.6 °C.

In the case of GGCCACGAAAGTGCTGCC ((((((....)))..))), the folding enthalpy in data set [1] is -20.4 kcal/mol. Besides, the Tm in data set [2] came to 48.8 °C.

As to GGCCACGGAAACATGGCC (((((.(....).))))), in data set [1], the folding enthalpy was -49.2 kcal/mol. For the same sequence, in data set [2], the Tm stood at 53.3 °C.

With GGCCACGGAAACGCAGCC (((..((....))..))), in data set [1], the folding enthalpy was -20.5 kcal/mol. Besides, the Tm in data set [2] was 39.5 °C.

With GGCCAGAAATGGCC (((((....))))), the folding enthalpy in data set [1] was -29 kcal/mol. Also, the Tm in data set [2] came out at 67.5 °C.

Take GGCCAGCCGAAAGGCGCC (((..(((....)))))): the folding enthalpy in data set [1] was -13.4 kcal/mol. In data set [2], the Tm stood at 55.1 °C.

In the case of GGCCAGGGAAACCTAGCC (((.(((....))).))), in data set [1], the folding enthalpy is -28.4 kcal/mol. Moreover, in data set [2], the Tm was determined as 43.2 °C.

As for GGCCATCCGAAAGGAGCC (((..(((....)))))), the folding enthalpy in data set [1] was -20.1 kcal/mol. Also, in data set [2], the Tm came out at 42.8 °C.

Consider GGCCATCGAAAGATTGCC (((.(((....))).))), for which the folding enthalpy in data set [1] was -26.3 kcal/mol. The Tm in data set [2] is 49.3 °C.

In the case of GGCCATGGAAACACAGCC (((..((....))..))), in data set [1], the folding enthalpy is -13.5 kcal/mol. For the same sequence, in data set [2], the Tm amounted to 27.6 °C.

GGCCATGGAAACATGACC ((.((((....)))).)): the folding enthalpy in data set [1] was -29.2 kcal/mol. The Tm in data set [2] came to 47.6 °C.

With GGCCATGGAAACGTGGTC (.(((.(....).))).), in data set [1], the folding enthalpy was -33.2 kcal/mol. Further, the Tm in data set [2] is 45.2 °C.

Regarding GGCCCACCGAAAGGTGCC (((..(((....)))))), the folding enthalpy in data set [1] was -9.96 kcal/mol. For the same sequence, the Tm in data set [2] stood at 34.2 °C.

Regarding GGCCCACGAAAGTGAGCC (((.(((....))).))), in data set [1], the folding enthalpy was -40.6 kcal/mol. Further, the Tm in data set [2] was determined as 60.8 °C.

Regarding GGCCCACGAAAGTGCGCC (((.(((....))).))), the folding enthalpy in data set [1] is -42.5 kcal/mol. Also, in data set [2], the Tm is 55.8 °C.

For the sequence GGCCCCGAAAGGGAGCC ((((((....))).))), the folding enthalpy in data set [1] was -31.6 kcal/mol. In addition, the Tm in data set [2] was determined as 68.4 °C.

For GGCCCCGAAAGGGGAGCC ((((((....)))..))), the folding enthalpy in data set [1] was -12.8 kcal/mol. Besides, the Tm in data set [2] was 59.1 °C.

As to GGCCCCGAAAGGGTAGCC ((((((....)))..))), the folding enthalpy in data set [1] was -23.7 kcal/mol. Further, in data set [2], the Tm came to 60.1 °C.

As for GGCCCCGAAAGGGTTGCC ((((((....)))..))), the folding enthalpy in data set [1] was -16.3 kcal/mol. Moreover, the Tm in data set [2] was 55.3 °C.

Source of the values: the array DNA melting data of Ke et al. (doi:10.1101/2024.01.08.574731).
